Source: ChEMBL document CHEMBL5696444 (Nat Commun, 2017)
Active and inactive are the calls of the source. No cut-off for these calls is given here.

Experiments:
[1] = target: Homeodomain-interacting protein kinase 1 (Homo sapiens) (UniProt Q86Z02); experiment: Inhibition of HIPK1 (unknown origin) at 100 nM in the presence of ATP by Kinome scan method relative to control
[2] = target: Dual specificity protein kinase CLK1 (Homo sapiens) (UniProt P49759); experiment: Inhibition of CLK (unknown origin) in human 184-hTERT cells assessed as induction in alternative splicing effect in RBM25-PSEN1 level incubated for 6 hrs by RT-PCR analysis; format: cell-based; conditions: dose 0.2-5 µM
How it was run: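 Cells exposed to graded T3 concentrations for 6 h (chosen to avoid cytotoxicity), with a DMSO vehicle control. Total RNA was reverse-transcribed with oligo-dT primers. Targeted splice or conjoined-gene products were quantified by real-time qPCR or by targeted next-generation sequencing. Conjoined-gene isoform expression was normalized to a sequenced housekeeping gene.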

HCT-116 [3] = experiment: Induction of cell cycle arrest in human HCT-116 cells assessed as sub G0/G1 phase at 0.5 uM incubated for 6 hrs by flow cytometry analysis (Rvb=1.6%); format: functional
[4] = target: MAP kinase-activated protein kinase 2 (Homo sapiens) (UniProt P49137); experiment: Inhibition of MAPKAPK2 (unknown origin) at 1000 nM in the presence of ATP by Kinome scan method relative to control
HCT-116 [5] = experiment: Induction of cell cycle arrest in human HCT-116 cells assessed as sub G0/G1 phase at 0.1 uM incubated for 6 hrs by flow cytometry analysis (Rvb=1.6%); format: functional
HCT-116 [6] = experiment: Induction of apoptosis in human HCT-116 cells assessed as necrosis cells at 5 uM incubated for > 6 hrs by annexin V/PI staining based analysis (Rvb=0.55%); format: functional
HCT-116 [7] = experiment: Induction of cell cycle arrest in human HCT-116 cells assessed as G2/M phase at 0.1 uM incubated for 6 hrs by flow cytometry analysis (Rvb=25.8%); format: functional
[8] = target: Mitogen-activated protein kinase 9 (Homo sapiens) (UniProt P45984); experiment: Inhibition of MAPK9 (unknown origin) at 100 nM in the presence of ATP by Kinome scan method relative to control
[9] = target: Proto-oncogene tyrosine-protein kinase ROS (Homo sapiens) (UniProt P08922); experiment: Inhibition of ROS1 (unknown origin) at 1000 nM in the presence of ATP by Kinome scan method relative to control
[10] = target: Glycogen synthase kinase-3 beta (Homo sapiens) (UniProt P49841); experiment: Inhibition of GSK3B (unknown origin) at 100 nM in the presence of ATP by Kinome scan method relative to control
HCT-116 [11] = experiment: Induction of apoptosis in human HCT-116 cells assessed as necrosis cells at 0.5 uM incubated for > 6 hrs by annexin V/PI staining based analysis (Rvb=0.55%); format: functional
[12] = target: Serine/threonine-protein kinase PLK1 (Homo sapiens) (UniProt P53350); experiment: Inhibition of PLK1 (unknown origin) at 100 nM in the presence of ATP by Kinome scan method relative to control
[13] = target: Dual specificity protein kinase CLK1 (Homo sapiens) (UniProt P49759); experiment: Inhibition of CLK1 (unknown origin) at 1110 nM in the presence of ATP by Kinome scan method relative to control; conditions: time > 6.0 hrs
[14] = target: Mast/stem cell growth factor receptor Kit (Homo sapiens) (UniProt P10721); experiment: Inhibition of KIT (unknown origin) at 1000 nM in the presence of ATP by Kinome scan method relative to control
[15] = target: Protein kinase C alpha type (Homo sapiens) (UniProt P17252); experiment: Inhibition of PRKCA (unknown origin) at 100 nM in the presence of ATP by Kinome scan method relative to control
[16] = target: Mitogen-activated protein kinase 3 (Homo sapiens) (UniProt P27361); experiment: Inhibition of MAPK3 (unknown origin) at 1000 nM in the presence of ATP by Kinome scan method relative to control
[17] = target: Dual specificity tyrosine-phosphorylation-regulated kinase 1B (Homo sapiens, UniProt Q9Y463); experiment: Inhibition of DYRK1B (unknown origin) using ULight-MBP peptide as substrate incubated for 10 mins in presence of ATP incubated for 45 mins by LANCE Ultra kinase assay
[18] = target: Dual specificity tyrosine-phosphorylation-regulated kinase 1A (Homo sapiens, UniProt Q13627); experiment: Inhibition of DYRK1A (unknown origin) at 1110 nM in the presence of ATP by Kinome scan method relative to control; conditions: time > 6.0 hrs
[19] = target: Ephrin type-B receptor 1 (Homo sapiens) (UniProt P54762); experiment: Inhibition of EPHB1 (unknown origin) at 1000 nM in the presence of ATP by Kinome scan method relative to control
[20] = target: Rho-associated protein kinase 1 (Homo sapiens) (UniProt Q13464); experiment: Inhibition of ROCK1 (unknown origin) at 1000 nM in the presence of ATP by Kinome scan method relative to control
[21] = target: Cyclin-dependent kinase 5/CDK5 activator 1 (Homo sapiens) (UniProt Q00535+Q15078); experiment: Inhibition of CDK5/p25 (unknown origin) at 1000 nM in the presence of ATP by Kinome scan method relative to control; format: protein-complex assay
HCT-116 [22] = experiment: Induction of cell cycle arrest in human HCT-116 cells assessed as sub G0/G1 phase at 10 uM incubated for 24 hrs by flow cytometry analysis (Rvb=2.5%); format: functional
[23] = target: Homeodomain-interacting protein kinase 2 (Homo sapiens) (UniProt Q9H2X6); experiment: Inhibition of HIPK2 (unknown origin) at 100 nM in the presence of ATP by Kinome scan method relative to control
[24] = target: Casein kinase I isoform alpha (Homo sapiens) (UniProt P48729); experiment: Inhibition of CSNK1A1 (unknown origin) at 100 nM in the presence of ATP by Kinome scan method relative to control
[25] = target: Ephrin type-A receptor 2 (Homo sapiens) (UniProt P29317); experiment: Inhibition of EPHA2 (unknown origin) at 100 nM in the presence of ATP by Kinome scan method relative to control
[26] = target: Dual specificity mitogen-activated protein kinase kinase 2 (Homo sapiens) (UniProt P36507); experiment: Inhibition of MAP2K2 (unknown origin) at 100 nM in the presence of ATP by Kinome scan method relative to control
[27] = target: Dual specificity protein kinase CLK1 (Homo sapiens) (UniProt P49759); experiment: Inhibition of CLK (unknown origin) in human MDA-MB-468 cells assessed as SRSF6 phosphorylation level incubated for 3 hrs by immunoblot analysis; format: cell-based
[28] = target: Ephrin type-A receptor 5 (Homo sapiens) (UniProt P54756); experiment: Inhibition of EPHA5 (unknown origin) at 1000 nM in the presence of ATP by Kinome scan method relative to control
HCT-116 [29] = experiment: Induction of cell cycle arrest in human HCT-116 cells assessed as G2/M phase at 0.1 uM incubated for 24 hrs by flow cytometry analysis (Rvb=17.9%); format: functional
[30] = target: Mitogen-activated protein kinase 8 (Homo sapiens) (UniProt P45983); experiment: Inhibition of MAPK8 (unknown origin) at 100 nM in the presence of ATP by Kinome scan method relative to control

Chain of Dual specificity protein kinase CLK1 (Homo sapiens) (P49759 whole entry, looked up, canonical isoform): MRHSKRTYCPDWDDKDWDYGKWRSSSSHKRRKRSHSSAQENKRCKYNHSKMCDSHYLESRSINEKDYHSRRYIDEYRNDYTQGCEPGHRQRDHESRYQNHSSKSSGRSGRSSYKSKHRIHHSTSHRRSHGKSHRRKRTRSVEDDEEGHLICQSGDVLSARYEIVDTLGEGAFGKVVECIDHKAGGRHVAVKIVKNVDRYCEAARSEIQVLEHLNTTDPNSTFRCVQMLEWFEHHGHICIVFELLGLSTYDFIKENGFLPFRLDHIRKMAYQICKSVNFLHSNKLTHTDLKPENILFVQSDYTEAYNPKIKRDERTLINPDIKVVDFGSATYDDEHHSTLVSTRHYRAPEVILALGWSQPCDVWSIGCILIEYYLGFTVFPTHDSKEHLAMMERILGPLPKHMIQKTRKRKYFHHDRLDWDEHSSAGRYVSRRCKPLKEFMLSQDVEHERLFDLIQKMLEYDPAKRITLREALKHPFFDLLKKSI
Chain of Dual specificity tyrosine-phosphorylation-regulated kinase 1B (Q9Y463 whole entry): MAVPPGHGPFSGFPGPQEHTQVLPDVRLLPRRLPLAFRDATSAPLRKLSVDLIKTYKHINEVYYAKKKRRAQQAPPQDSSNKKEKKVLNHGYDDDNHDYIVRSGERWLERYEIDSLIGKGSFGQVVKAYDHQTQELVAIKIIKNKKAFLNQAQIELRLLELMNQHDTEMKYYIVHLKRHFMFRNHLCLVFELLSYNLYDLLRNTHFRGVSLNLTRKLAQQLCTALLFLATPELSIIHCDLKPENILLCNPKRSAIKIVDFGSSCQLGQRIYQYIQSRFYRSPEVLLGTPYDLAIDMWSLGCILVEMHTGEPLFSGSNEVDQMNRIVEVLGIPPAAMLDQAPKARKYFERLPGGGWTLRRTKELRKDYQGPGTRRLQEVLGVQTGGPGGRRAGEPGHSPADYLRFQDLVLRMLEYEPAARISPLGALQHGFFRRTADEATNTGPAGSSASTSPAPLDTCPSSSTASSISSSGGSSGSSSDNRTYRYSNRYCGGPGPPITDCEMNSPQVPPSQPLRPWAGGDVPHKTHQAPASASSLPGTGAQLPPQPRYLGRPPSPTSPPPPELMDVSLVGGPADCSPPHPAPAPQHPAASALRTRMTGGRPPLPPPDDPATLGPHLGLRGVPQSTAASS
Chain of Ephrin type-A receptor 5 (Homo sapiens) (P54756 whole entry): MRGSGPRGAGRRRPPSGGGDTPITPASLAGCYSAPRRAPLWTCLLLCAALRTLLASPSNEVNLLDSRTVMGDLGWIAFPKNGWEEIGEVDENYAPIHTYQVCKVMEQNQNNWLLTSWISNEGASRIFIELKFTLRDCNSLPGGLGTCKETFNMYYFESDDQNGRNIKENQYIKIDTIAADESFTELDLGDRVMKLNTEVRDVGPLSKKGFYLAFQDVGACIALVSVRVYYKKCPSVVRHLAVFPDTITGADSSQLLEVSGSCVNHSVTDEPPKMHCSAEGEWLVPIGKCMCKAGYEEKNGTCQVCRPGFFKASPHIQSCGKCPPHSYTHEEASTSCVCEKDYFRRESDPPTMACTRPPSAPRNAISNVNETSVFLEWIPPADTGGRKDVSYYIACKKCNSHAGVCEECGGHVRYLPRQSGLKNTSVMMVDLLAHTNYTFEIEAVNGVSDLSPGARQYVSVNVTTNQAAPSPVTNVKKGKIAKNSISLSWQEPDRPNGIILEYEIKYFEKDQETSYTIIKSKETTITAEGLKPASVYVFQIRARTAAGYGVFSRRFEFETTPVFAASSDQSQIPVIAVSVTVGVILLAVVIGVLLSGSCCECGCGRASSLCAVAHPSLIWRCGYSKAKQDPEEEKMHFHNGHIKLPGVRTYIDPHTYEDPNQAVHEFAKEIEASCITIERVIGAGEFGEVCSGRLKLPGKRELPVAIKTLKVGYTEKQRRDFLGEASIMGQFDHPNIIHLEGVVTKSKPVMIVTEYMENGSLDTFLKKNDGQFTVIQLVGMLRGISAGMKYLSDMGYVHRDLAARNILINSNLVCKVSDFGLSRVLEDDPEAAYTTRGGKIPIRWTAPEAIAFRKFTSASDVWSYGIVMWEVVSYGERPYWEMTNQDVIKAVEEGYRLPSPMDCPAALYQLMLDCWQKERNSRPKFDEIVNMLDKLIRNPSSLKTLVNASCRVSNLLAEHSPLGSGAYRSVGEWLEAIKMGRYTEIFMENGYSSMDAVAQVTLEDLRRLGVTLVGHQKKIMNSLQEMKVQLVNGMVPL
Chain of Serine/threonine-protein kinase PLK1 (Homo sapiens) (P53350 whole entry): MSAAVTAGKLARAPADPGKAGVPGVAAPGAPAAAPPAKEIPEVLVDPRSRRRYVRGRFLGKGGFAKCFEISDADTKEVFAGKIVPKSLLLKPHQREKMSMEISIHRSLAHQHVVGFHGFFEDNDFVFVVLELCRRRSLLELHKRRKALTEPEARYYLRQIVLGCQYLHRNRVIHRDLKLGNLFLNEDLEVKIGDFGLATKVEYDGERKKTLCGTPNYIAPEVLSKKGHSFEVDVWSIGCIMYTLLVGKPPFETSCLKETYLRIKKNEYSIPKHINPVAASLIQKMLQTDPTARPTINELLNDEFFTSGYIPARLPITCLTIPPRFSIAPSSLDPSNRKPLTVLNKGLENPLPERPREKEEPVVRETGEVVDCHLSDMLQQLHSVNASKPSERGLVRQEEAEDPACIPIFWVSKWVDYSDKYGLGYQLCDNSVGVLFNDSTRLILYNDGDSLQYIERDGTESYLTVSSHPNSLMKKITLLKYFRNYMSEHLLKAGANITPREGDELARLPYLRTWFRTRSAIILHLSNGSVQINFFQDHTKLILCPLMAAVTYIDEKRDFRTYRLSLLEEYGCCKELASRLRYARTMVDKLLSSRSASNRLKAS
Chain of Homeodomain-interacting protein kinase 1 (Homo sapiens) (Q86Z02 whole entry, looked up): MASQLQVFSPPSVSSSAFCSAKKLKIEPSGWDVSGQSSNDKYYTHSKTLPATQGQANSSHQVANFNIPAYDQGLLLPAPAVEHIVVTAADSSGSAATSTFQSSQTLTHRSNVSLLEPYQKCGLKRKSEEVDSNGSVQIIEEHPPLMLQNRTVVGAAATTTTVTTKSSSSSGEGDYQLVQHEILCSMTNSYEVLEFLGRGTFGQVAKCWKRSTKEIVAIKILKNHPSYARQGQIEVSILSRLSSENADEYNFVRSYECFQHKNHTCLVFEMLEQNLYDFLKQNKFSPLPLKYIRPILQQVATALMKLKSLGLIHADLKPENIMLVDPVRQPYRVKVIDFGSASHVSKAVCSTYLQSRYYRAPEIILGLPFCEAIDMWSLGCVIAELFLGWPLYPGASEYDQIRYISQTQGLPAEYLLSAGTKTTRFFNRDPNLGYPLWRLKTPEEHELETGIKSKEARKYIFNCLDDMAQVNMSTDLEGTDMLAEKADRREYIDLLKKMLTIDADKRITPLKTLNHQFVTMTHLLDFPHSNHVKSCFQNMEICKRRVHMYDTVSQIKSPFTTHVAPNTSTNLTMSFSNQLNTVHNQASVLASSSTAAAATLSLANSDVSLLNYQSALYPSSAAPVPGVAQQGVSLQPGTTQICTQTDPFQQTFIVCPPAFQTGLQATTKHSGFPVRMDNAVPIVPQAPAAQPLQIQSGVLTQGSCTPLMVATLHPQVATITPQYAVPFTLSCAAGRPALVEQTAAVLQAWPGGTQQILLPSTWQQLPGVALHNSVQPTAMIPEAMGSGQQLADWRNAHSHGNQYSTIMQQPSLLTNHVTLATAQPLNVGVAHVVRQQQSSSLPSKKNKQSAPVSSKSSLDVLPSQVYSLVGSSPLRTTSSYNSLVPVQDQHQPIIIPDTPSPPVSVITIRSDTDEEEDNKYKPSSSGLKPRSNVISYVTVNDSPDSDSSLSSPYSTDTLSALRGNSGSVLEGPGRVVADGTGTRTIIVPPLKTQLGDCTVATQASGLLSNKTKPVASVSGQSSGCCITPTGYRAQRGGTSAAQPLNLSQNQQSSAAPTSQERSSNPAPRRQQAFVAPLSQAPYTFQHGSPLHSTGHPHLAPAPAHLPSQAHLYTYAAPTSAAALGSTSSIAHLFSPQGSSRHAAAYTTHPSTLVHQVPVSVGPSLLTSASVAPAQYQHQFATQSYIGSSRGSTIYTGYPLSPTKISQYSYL
Chain of Mast/stem cell growth factor receptor Kit (Homo sapiens) (P10721 whole entry): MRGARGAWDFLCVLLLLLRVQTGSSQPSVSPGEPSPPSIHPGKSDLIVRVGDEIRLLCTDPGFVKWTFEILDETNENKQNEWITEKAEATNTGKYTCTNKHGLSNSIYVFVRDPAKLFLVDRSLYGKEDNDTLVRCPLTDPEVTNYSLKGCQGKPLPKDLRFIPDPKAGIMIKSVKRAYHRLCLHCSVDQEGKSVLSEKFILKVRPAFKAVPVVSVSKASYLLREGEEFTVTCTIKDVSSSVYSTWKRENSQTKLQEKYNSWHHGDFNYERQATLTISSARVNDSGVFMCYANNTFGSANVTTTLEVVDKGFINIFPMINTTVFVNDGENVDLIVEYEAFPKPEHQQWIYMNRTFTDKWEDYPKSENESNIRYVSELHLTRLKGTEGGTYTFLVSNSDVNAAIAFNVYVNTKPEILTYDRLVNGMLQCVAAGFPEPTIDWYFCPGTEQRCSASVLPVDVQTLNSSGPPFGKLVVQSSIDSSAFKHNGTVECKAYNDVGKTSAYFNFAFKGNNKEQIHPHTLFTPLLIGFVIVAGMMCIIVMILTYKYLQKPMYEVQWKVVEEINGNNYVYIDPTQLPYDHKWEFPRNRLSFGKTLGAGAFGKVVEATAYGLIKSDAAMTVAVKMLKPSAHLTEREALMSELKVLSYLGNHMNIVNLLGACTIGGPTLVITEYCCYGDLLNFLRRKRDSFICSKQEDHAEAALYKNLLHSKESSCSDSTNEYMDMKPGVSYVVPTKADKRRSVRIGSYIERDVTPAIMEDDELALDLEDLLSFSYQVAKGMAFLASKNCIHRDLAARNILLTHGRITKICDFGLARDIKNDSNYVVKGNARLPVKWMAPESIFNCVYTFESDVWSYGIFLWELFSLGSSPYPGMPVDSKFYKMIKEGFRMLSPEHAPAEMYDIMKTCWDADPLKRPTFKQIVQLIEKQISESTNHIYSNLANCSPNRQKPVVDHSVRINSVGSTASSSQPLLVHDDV

## CN1CCN(C(=O)C(C)(C)c2ccc(C(=O)Nc3cn4cc(-c5ccncc5)ccc4n3)cc2)CC1 [T3-CLK]
[1]
  inhibition: -1%
[2]
  inhibition: Dose-Dependent Effect
HCT-116 [3]
  Activity: 1.6%
[4]
  inhibition: 2%
HCT-116 [5]
  Activity: 1.5%
HCT-116 [6]
  Activity: 0.87%
HCT-116 [7]
  Activity: 30.5%
[8]
  inhibition: 3%
[9]
  inhibition: 0%
[10]
  inhibition: -3%
HCT-116 [11]
  Activity: 0.69%
[12]
  inhibition: 8%
[13]
  inhibition: 99%
[14]
  inhibition: 37%
[15]
  inhibition: 4%
[16]
  inhibition: 6%
[17]
  IC50: 230 nM
[18]
  inhibition: 97%
[19]
  inhibition: 4%
[20]
  inhibition: 9%
[21]
  inhibition: 1%
HCT-116 [22]
  Activity: 19%
[23]
  inhibition: -4%
[24]
  inhibition: -4%
[25]
  inhibition: -4%
[26]
  inhibition: 17%
[27]
  inhibition: Active
[28]
  inhibition: -5%
HCT-116 [29]
  Activity: 20.7%
[30]
  inhibition: 5%
